Experimental data reported in ChEMBL document CHEMBL3758144, “Dihydroisocoumarin Derivatives from Marine-Derived Fungal Isolates and Their Anti-inflammatory Effects in Lipopolysaccharide-Induced BV2 Microglia” (J Nat Prod, 2015).
The source made the active and inactive calls. The rule behind the calls is not given here.

Legend:
[1] = test system: BV-2; test: Inhibition of LPS-induced COX2 expression in […] BV2 cells pretreated for 30 mins followed by LPS stimulation measured for 24 hrs by Western blot analysis; type: functional, cell-based; conditions: Mus musculus
Summary of the method: (§1)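 BV2 microglia pretreated 30 min with test agent at 20−80 μM, then LPS 1 μg/mL for 24 h. Lysates in 20 mM Tris-HCl pH 7.4 with protease inhibitors, protein by Lowry. SDS-PAGE, nitrocellulose transfer, milk block, ECL detection. Band densitometry normalized to β-actin.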

[2] = test system: BV-2; test: Inhibition of LPS-induced iNOS expression in […] BV2 cells pretreated for 30 mins followed by LPS stimulation measured for 24 hrs by Western blot analysis; type: functional, cell-based; conditions: Mus musculus; summary of the method: as §1
[3] = Cytotoxicity against […] BV2 cells at 10 to 80 uM by MTT assay; type: cell-based; conditions: bv-2, 80 µM
Summary of the method: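 MTT added to BV2 cell suspension (1 × 10^5 cells/mL), incubated 30 min. Formazan dissolved in acidic 2-propanol and read at 540 nm. Compounds tested at 10−80 μM.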

[4] = (§2) Antiinflammatory activity in LPS-induced […] BV2 cells assessed as reduction in NO production pretreated for 30 mins followed by LPS stimulation measured for 24 hrs by Greiss assay; type: functional, cell-based; conditions: BV-2
Summary of the method: (§3)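 BV2 microglia in DMEM with 10% heat-inactivated FBS, penicillin/streptomycin and 2 mM L-glutamine at 37 °C, 5% CO2. Pretreated 30 min with test agent (10−80 μM range), then LPS 1 μg/mL for 24 h. Nitrite in supernatant measured by Griess reagent, absorbance at 525 nm. IC50 from mean of three experiments ± SD.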

[5] = test system: BV-2; test: as §2; type: functional, cell-based; conditions: Mus musculus; summary of the method: as §3
[6] = (§4) Antiinflammatory activity in LPS-induced […] BV2 cells assessed as reduction in PGE2 production pretreated for 30 mins followed by LPS stimulation measured for 24 hrs by ELISA; type: functional, cell-based; conditions: BV-2
Summary of the method: (§5)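 BV2 microglia cultured in 24-well plates and preincubated 30 min with test agent (10−80 μM range), then stimulated 24 h with LPS 1 μg/mL. Supernatant PGE2 quantified by ELISA kit. IC50 from mean of three experiments ± SD.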

[7] = test system: BV-2; test: as §4; type: functional, cell-based; conditions: Mus musculus; summary of the method: as §5
[8] = target: T1, NF-kappa-B inhibitor alpha (Homo sapiens) (UniProt P25963); test: Inhibition of IkappaB-alpha degradation in LPS-induced […] BV2 cells pretreated for 30 mins followed by LPS stimulation for 30 mins by Western blot analysis; type: cell-based; conditions: BV-2
T1 sequence (whole entry): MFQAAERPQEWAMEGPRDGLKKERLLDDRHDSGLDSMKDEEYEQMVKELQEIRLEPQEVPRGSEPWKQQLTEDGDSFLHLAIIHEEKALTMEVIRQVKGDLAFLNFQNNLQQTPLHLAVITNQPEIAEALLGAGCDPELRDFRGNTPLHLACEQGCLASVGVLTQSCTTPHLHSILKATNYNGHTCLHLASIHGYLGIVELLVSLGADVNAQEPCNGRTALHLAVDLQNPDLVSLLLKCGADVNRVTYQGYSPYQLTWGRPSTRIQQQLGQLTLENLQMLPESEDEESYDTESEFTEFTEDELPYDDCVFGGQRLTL
Summary of the method: (§6)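 BV2 microglia pretreated 30 min with test agent (20, 40, 80 μM), then LPS for 30 min. Cytosolic and nuclear fractions prepared with NE-PER reagents. Western blot for IκB-α, phospho-IκB-α, p65 and p50. Densitometry normalized to β-actin (cytosol) or PCNA (nucleus). Mean of three experiments ± SD.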

[9] = target: T1, NF-kappa-B inhibitor alpha (Homo sapiens); test: Inhibition of IkappaB-alpha phosphorylation in LPS-induced […] BV2 cells pretreated for 30 mins followed by LPS stimulation for 30 mins by Western blot analysis; type: cell-based; conditions: BV-2; summary of the method: as §6
[10] = target: Transcription factor p65 (Homo sapiens) (UniProt Q04206); test: Inhibition of LPS-induced p65 translocation from cytosol to nucleus in […] BV2 cells pretreated for 30 mins followed by LPS stimulation for 30 mins by Western blot analysis; type: cell-based; conditions: BV-2; summary of the method: as §6
Chain of Transcription factor p65 (Homo sapiens) (Q04206 whole entry): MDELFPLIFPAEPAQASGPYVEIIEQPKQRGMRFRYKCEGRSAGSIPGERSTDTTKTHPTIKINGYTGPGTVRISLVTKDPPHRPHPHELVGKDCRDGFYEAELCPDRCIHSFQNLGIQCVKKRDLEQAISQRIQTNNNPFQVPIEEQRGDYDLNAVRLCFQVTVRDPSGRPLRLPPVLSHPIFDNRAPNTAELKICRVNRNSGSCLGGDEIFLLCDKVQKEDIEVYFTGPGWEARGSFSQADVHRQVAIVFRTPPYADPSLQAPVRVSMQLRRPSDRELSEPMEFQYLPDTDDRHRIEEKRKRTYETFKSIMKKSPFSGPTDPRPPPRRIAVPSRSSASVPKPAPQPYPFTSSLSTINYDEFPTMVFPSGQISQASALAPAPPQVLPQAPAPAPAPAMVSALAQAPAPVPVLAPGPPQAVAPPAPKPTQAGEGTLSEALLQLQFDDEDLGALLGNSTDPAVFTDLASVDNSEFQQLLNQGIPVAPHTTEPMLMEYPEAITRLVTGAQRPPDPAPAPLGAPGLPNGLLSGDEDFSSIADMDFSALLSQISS

[11] = target: T2, Nuclear factor NF-kappa-B p105 subunit (Homo sapiens) (UniProt P19838); test: Inhibition of LPS-induced p50 translocation from cytosol to nucleus in […] BV2 cells pretreated for 30 mins followed by LPS stimulation for 30 mins by Western blot analysis; type: cell-based; conditions: BV-2; summary of the method: as §6
T2 sequence (whole entry): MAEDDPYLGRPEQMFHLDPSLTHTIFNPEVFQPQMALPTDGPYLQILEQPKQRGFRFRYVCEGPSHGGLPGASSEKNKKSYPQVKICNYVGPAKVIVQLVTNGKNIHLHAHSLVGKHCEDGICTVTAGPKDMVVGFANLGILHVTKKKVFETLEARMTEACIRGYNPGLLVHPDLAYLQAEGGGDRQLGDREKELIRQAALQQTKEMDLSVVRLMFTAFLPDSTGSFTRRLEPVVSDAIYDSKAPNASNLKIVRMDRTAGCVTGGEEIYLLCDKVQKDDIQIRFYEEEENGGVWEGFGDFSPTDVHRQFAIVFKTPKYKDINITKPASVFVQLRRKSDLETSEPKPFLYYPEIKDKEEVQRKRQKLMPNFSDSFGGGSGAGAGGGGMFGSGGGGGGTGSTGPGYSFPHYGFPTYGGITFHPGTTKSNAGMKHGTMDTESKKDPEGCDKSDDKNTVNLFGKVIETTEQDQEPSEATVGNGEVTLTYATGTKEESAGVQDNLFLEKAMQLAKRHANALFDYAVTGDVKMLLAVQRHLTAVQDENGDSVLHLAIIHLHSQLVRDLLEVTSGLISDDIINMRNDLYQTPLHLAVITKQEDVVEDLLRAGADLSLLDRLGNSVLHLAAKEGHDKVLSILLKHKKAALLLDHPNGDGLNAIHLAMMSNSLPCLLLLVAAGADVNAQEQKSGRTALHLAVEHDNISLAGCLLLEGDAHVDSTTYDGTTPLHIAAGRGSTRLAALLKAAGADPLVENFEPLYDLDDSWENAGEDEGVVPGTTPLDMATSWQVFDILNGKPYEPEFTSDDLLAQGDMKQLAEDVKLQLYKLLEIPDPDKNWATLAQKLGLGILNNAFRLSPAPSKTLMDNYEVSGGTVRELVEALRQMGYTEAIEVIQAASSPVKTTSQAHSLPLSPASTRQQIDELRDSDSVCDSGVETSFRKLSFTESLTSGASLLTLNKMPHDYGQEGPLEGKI

[12] = test system: BV-2; test: Inhibition of ERK phosphorylation in […] BV2 cells at 20 to 80 uM pretreated for 30 mins followed by LPS stimulation for 30 mins by Western blot analysis; type: cell-based
Summary of the method: (§7)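 BV2 microglia pretreated 30 min with test agent (20−80 μM), then LPS 1 μg/mL for 30 min. Total and phosphorylated ERK, JNK and p38 detected by Western blot (SDS-PAGE, nitrocellulose, ECL).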

[13] = Effect on ERK expression in […] BV2 cells at 20 to 80 uM pretreated for 30 mins followed by LPS stimulation for 30 mins by Western blot analysis; type: ADME, cell-based; conditions: bv-2, 0.5 h; summary of the method: as §7
[14] = Effect on JNK expression in […] BV2 cells at 20 to 80 uM pretreated for 30 mins followed by LPS stimulation for 30 mins by Western blot analysis; type: ADME, cell-based; conditions: bv-2, 0.5 h; summary of the method: as §7
[15] = Effect on p38 expression in […] BV2 cells at 20 to 80 uM pretreated for 30 mins followed by LPS stimulation for 30 mins by Western blot analysis; type: ADME, cell-based; conditions: bv-2, 0.5 h; summary of the method: as §7
[16] = test system: p38 MAPK (Mus musculus); test: Inhibition of p38 phosphorylation in mouse BV2 cells pretreated for 30 mins followed by LPS stimulation for 30 mins by Western blot analysis; conditions: BV-2
[17] = test system: JNK (Mus musculus); test: Inhibition of JNK phosphorylation in mouse BV2 cells at 20 to 80 uM pretreated for 30 mins followed by LPS stimulation for 30 mins by Western blot analysis; conditions: BV-2

With `C[C@H]1C[C@@H](O)C[C@H](C[C@H]2Cc3cc(O)cc(O)c3C(=O)O2)O1` as the molecule, how does the inhibition [1] read?
The inhibition was “Dose-dependent effect”.

And the inhibition [2]?
Its inhibition is “Dose-dependent effect”.

And the Activity [3]?
Its Activity is “Non-toxic”.

And the IC50 [4]?
Its IC50 is 65 µM.

And the Activity [5]?
Its Activity is “Dose-dependent effect”.

And the IC50 [6]?
The IC50 was 61 µM.

And the Activity [7]?
The Activity was “Dose-dependent effect”.

Which inhibition [1] does the source give for `C[C@H]1CCC[C@H](C[C@H]2Cc3cc(O)cc(O)c3C(=O)O2)O1` [CLADOSPORIN] here?
Its inhibition is “Dose-dependent effect”.

What about the inhibition [2] of the same molecule?
The inhibition was “Dose-dependent effect”.

And the Activity [3]?
Its Activity is “Non-toxic”.

And the IC50 [4]?
Its IC50 is 24 µM.

And the Activity [5]?
Its Activity is “Dose-dependent effect”.

And the IC50 [6]?
The IC50 was 27 µM.

What about the Activity [7] of the same molecule?
Its Activity is “Dose-dependent effect”.

With `COc1cc(O)cc2c1C(=O)O[C@@H](C[C@H]1CCC[C@H](C)O1)C2` as the molecule, how does the inhibition [1] read?
The inhibition was “Dose-dependent effect”.

What about the inhibition [2] of the same molecule?
Its inhibition is “Dose-dependent effect”.

And the Activity [3]?
The Activity was “Non-toxic”.

And the IC50 [4]?
The IC50 was 28 µM.

What about the Activity [5] of the same molecule?
The Activity was “Dose-dependent effect”.

And the IC50 [6]?
Its IC50 is 30 µM.

What about the Activity [7] of the same molecule?
The Activity was “Dose-dependent effect”.

For `COc1cc(O)c2c(c1)C[C@H](C[C@H]1CCC[C@H](C)O1)OC2=O`, which inhibition [1] is on record?
Its inhibition is “Dose-dependent effect”.

And the inhibition [2]?
Its inhibition is “Dose-dependent effect”.

And the Activity [3]?
The Activity was “Non-toxic”.

And the IC50 [4]?
The IC50 was 21 µM.

And the Activity [5]?
Its Activity is “Dose-dependent effect”.

And the IC50 [6]?
The IC50 was 21 µM.

And the Activity [7]?
The Activity was “Dose-dependent effect”.

Which inhibition [1] does the source give for `C[C@@H]1O[C@@H](C[C@H]2Cc3cc(O)cc(O)c3C(=O)O2)CC[C@@H]1O` here?
Its inhibition is “Dose-dependent effect”.

What about the inhibition [2] of the same molecule?
The inhibition was “Dose-dependent effect”.

What about the Activity [3] of the same molecule?
Its Activity is “Non-toxic”.

What about the IC50 [4] of the same molecule?
Its IC50 is 20 µM.

And the Activity [5]?
Its Activity is “Dose-dependent effect”.

What about the IC50 [6] of the same molecule?
Its IC50 is 23 µM.

And the Activity [7]?
The Activity was “Dose-dependent effect”.

With `C[C@H]1CCC[C@H](C[C@H]2Cc3cc(O)cc(O[C@H]4O[C@H](CO)[C@@H](O)[C@H]4O)c3C(=O)O2)O1` as the molecule, how does the inhibition [8] read?
The inhibition was “Dose-dependent effect”.

What about the inhibition [9] of the same molecule?
The inhibition was “Dose-dependent effect”.

What about the inhibition [1] of the same molecule?
Its inhibition is “Dose-dependent effect”.

What about the inhibition [2] of the same molecule?
Its inhibition is “Dose-dependent effect”.

What about the Activity [3] of the same molecule?
The Activity was “Non-toxic”.

What about the IC50 [4] of the same molecule?
The IC50 was 33 µM.

And the Activity [5]?
The Activity was “Dose-dependent effect”.

What about the IC50 [6] of the same molecule?
The IC50 was 34 µM.

And the Activity [7]?
The Activity was “Dose-dependent effect”.

And the inhibition [10]?
Its inhibition is “Dose-dependent effect”.

And the inhibition [11]?
Its inhibition is “Dose-dependent effect”.

What about the inhibition [12] of the same molecule?
The inhibition was “inactive”.

What about the Activity [13] of the same molecule?
The Activity was “Non-toxic”.

What about the Activity [14] of the same molecule?
The Activity was “Non-toxic”.

What about the Activity [15] of the same molecule?
Its Activity is “Non-toxic”.

What about the Activity [16] of the same molecule?
The Activity was “Dose-dependent effect”.

And the inhibition [17]?
The inhibition was “inactive”.
